Measurements collected from several papers.
Each line is one published result; the experiments were not run side by side.
Effect on: enzyme activity
Action: inhibitor
PIK3CA: Phosphatidylinositol 4,5-bisphosphate 3-kinase catalytic subunit alpha isoform (PIK3CA, Homo sapiens, UniProt P42336)
PIK3CB: Phosphatidylinositol 4,5-bisphosphate 3-kinase catalytic subunit beta isoform (PIK3CB, Homo sapiens, UniProt P42338)
KDR: Vascular endothelial growth factor receptor 2 (KDR, Homo sapiens, UniProt P35968)

CC(C)C[C@H](NC(=O)[C@@H](NC(=O)N[C@@H](Cc1ccccc1)C(=O)O)[C@@H]1CCN=C(N)N1)C(=O)N[C@H](C=O)Cc1ccccc1  IC50 (Cathepsin G (CTSG, Homo sapiens, UniProt P08311)): 4190 nM
Cc1nc2c(F)cc(-c3ccnc(Nc4ccc5c(=O)cc(N6CCOCC6)oc5c4)n3)cc2n1C(C)C  IC50 (PIK3CA; radiometric): 2130 nM
O=C1C(=Nc2ccccc2Br)c2ccccc2N1Cc1ccccc1  IC50 (PIK3CB; ADP detection): 16.6 nM
O=[N+]([O-])c1cc(I)c(O)c(C=NNc2ccccc2)c1  IC50 (KDR; ATP luminescence): 4970 nM
Cc1cccc(N=C2C(=O)N(Cc3ccccc3)c3ccccc32)c1  IC50 (PIK3CA; ADP detection): 8.64 nM
CN(C)C(=O)c1cc2cnc(Nc3ccc(-c4ccc5c(=O)cc(N6CCNCC6)oc5c4)cc3)nc2n1C1CCCC1  IC50 (PIK3CA; radiometric): > 10000 nM
O=[N+]([O-])c1cc(I)c(O)c(C=NNc2ccc(Br)cc2)c1  IC50 (KDR; ATP luminescence): 6520 nM
O=C1/C(=C/c2ccc3ccccc3c2O)NC(=S)N1c1ccccc1  IC50 (KDR; ELISA): 235 nM
O=C1C(=Nc2ccc(Cl)cc2)c2ccccc2N1Cc1ccc([N+](=O)[O-])cc1  IC50 (PIK3CB; ADP detection): 7.73 nM
CN(C)C(=O)c1cc2cnc(Nc3ccc(-c4cccc5c(=O)cc(N6CCOCC6)oc45)c(F)c3)nc2n1C1CCCC1  IC50 (PIK3CA; radiometric): 182 nM
O=[N+]([O-])c1cc(Br)c(O)c(C=NNc2ccc(Cl)cc2)c1  IC50 (KDR; ATP luminescence): 7700 nM
CN(C)C(=O)c1cc2cnc(Nc3cc(C(=O)O)cc(-c4cccc5c(=O)cc(N6CCOCC6)oc45)c3)nc2n1C1CCCC1  IC50 (PIK3CA; radiometric): 1590 nM
Cc1ccc(CN2C(=O)C(=Nc3c(C(C)C)cccc3C(C)C)c3ccccc32)cc1  IC50 (PIK3CA; ADP detection): 319 nM
CC1=C(/C=C/C(C)=C/C=C/C(C)=C/C=C/C=C(C)/C=C/C=C(C)/C=C/C2=C(C)CCCC2(C)C)C(C)(C)CCC1  IC50 (KDR; TR-FRET): > 40000 nM
O=[N+]([O-])c1cc(Br)c(O)c(C=NNc2ccc(C(F)(F)F)cc2)c1  IC50 (KDR; ATP luminescence): 8950 nM
O=C1Nc2ccccc2C1=Nc1cccc(Cl)c1  IC50 (PIK3CB; ADP detection): 511 nM
CN(C)C(=O)c1cc2cnc(Nc3cncc(-c4ccc5c(=O)cc(N6CCOCC6)oc5c4)c3)nc2n1C1CCCC1  IC50 (PIK3CA; radiometric): 260 nM
O=[N+]([O-])c1ccc(O)c(C=NNc2ccc(Br)cc2)c1  IC50 (KDR; ATP luminescence): 12600 nM
COc1ccc(-c2cc(=O)c3cccc(Nc4ncc5cc(C(=O)N(C)C)n(C6CCCC6)c5n4)c3o2)cc1  IC50 (PIK3CA; radiometric): > 10000 nM
Cc1cccc(N=C2C(=O)Nc3ccccc32)c1  IC50 (PIK3CB; ADP detection): 134 nM
O=[N+]([O-])c1ccc(O)c(C=NNc2ccc(Cl)cc2)c1  IC50 (KDR; ATP luminescence): 21200 nM
COc1ccc(Nc2nc(Nc3ccc4ncccc4c3)nc(N3CCOCC3)n2)cc1  IC50 (PIK3CA; ADP detection): 1290 nM
COc1cc(N=C2C(=O)N(Cc3ccccc3)c3ccccc32)cc(OC)c1  IC50 (PIK3CA; ADP detection): 7.31 nM
CN(C)C(=O)c1cc2cnc(Nc3cc(C(=O)O)cc(-c4ccc5c(=O)cc(N6CCOCC6)oc5c4)c3)nc2n1C1CCCC1  IC50 (PIK3CA; radiometric): 111 nM
O=C1C(=Nc2ccccc2I)c2ccccc2N1Cc1ccc(Br)cc1  IC50 (PIK3CA; ADP detection): 298 nM
COc1ccc(-c2cc(=O)c3c(O)cc(O[C@@H]4O[C@H](CO[C@@H]5O[C@@H](C)[C@H](O)[C@@H](O)[C@H]5O)[C@@H](O)[C@H](O)[C@H]4O)cc3o2)cc1O  IC50 (KDR; TR-FRET): 32700 nM
CN(C)C(=O)c1cc2cnc(Nc3ccc4c(=O)cc(N5CCNCC5)oc4c3)nc2n1C1CCCC1  IC50 (PIK3CA; radiometric): > 10000 nM
